From ChEMBL document CHEMBL3272228, “Antimalarial activity of some novel derivatives of 2,4-diamino-5(p-chlorophenyl)-6-ethylpyrimidine (pyrimethamine)” (J Med Chem, 1976)
Activity calls are given as the source filed them. The calls are words filed in the database; no cut-off is given here.

Legend:
[1] = test system: Plasmodium berghei; test: Antimalarial activity against Plasmodium berghei KBG13 infected in mouse assessed as minimum dose required for disease cures; type: functional
Summary of the method: (§1)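 P. berghei strain KBG 13 in mice, groups of five treated, doses up to 640 mg/kg. Scored as increase in mean survival time in days over controls and as cured/treated. Reported values are the lowest dose giving any cure and the lowest dose showing activity.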

[2] = test system: Plasmodium berghei; test: Antimalarial activity against Plasmodium berghei KBG13 infected in mouse assessed as minimum dose required for activity; type: functional; settings: for minimal effective dose: read-out: MED; summary of the method: as §1
[3] = test system: Plasmodium berghei; test: Antimalarial activity against Plasmodium berghei KBG13 infected in mouse assessed as increase in host mean survival time at minimum dose; type: functional
Summary of the method: (§2)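 Mice infected with Plasmodium berghei strain KBG 13. Five mice per dose group, with doses up to 640 mg/kg. Read-out is the increase in mean survival time in days, with cured/treated counts recorded. The minimum active dose is the lowest dose showing activity, and survival gain is also reported at that dose.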

[4] = test system: Plasmodium berghei; test: Antimalarial activity against Plasmodium berghei KBG13 infected in mouse assessed as disease cures at 640 mg/kg; type: functional, organism-based; set-up: dose 640 mg/kg; summary of the method: as §1
[5] = test system: Mus musculus; test: Toxicity in mouse infected with Plasmodium berghei KBG13 assessed as animal death at 640 mg/kg; type: organism-based; set-up: dose 640 mg/kg; settings: in vivo
[6] = test system: Plasmodium berghei; test: Antimalarial activity against Plasmodium berghei KBG13 infected in mouse assessed as increase in host mean survival time at 640 mg/kg; type: functional; summary of the method: as §2
[7] = test system: Plasmodium gallinaceum; test: Antimalarial activity against Plasmodium gallinaceum infected in chicks assessed as increase in host survival; type: functional, organism-based
Summary of the method: (§3)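 P. gallinaceum in chicks given doses of 100–160 mg/kg. Activity is expressed as T/C, the increase in survival time in days.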

[8] = species: Mus musculus; test: Toxicity in mouse infected with Plasmodium berghei KBG13 assessed as animal death at 4 times minimum curative dose; type: organism-based; settings: in vivo
[9] = test system: Plasmodium gallinaceum; test: Antimalarial activity against Plasmodium gallinaceum infected in chicks assessed as increase in host survival time at 100 to 160 mg/kg; type: functional; settings: dose mg/kg 100-160
Summary of the method: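 Chicks infected with Plasmodium gallinaceum, in limited testing at doses of 100-160 mg/kg. Activity is expressed as T/C in days of survival at the respective dose levels.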

[10] = test system: Plasmodium gallinaceum; test: Antimalarial activity against Plasmodium gallinaceum infected in chicks assessed as increase in host survival at 120 mg/kg; type: functional, organism-based; set-up: dose 120 mg/kg; summary of the method: as §3
[11] = species: Mus musculus; test: Toxicity in mouse infected with Plasmodium berghei KBG13 assessed as animal death at 2 times minimum curative dose; type: organism-based; settings: in vivo

| SMILES | Activity [4] | MCD [1] [mg/kg] | minimal effective dose [2] [mg/kg] | MST [3] [days] | other results |
| --- | --- | --- | --- | --- | --- |
| CC(=O)NC(C)c1nc(N)nc(N)c1-c1ccc(Cl)cc1 (racemic) | inactive |  |  |  | Activity [1]: inactive; Activity [2]: inactive; Activity [3]: inactive |
| CC(=O)c1nc(N)nc(N)c1-c1ccc(Cl)cc1 |  | 320 | 80 | 5.9 | Activity [5]: Toxic |
| C/C(=N/N)c1nc(N)nc(N)c1-c1ccc(Cl)cc1 |  |  | 160 | 8.4 | MST [6]: 14.8 days |
| C/C(=N/O)c1nc(N)nc(N)c1-c1ccc(Cl)cc1 |  |  | 160 | 3.4 | MST [6]: 5.4 days |
| CN/N=C(\C)c1nc(N)nc(N)c1-c1ccc(Cl)cc1 |  |  |  |  | Activity [1]: inactive; Activity [2]: inactive; Activity [5]: Toxic; Activity [3]: inactive |
| CC(N)c1nc(N)nc(N)c1-c1ccc(Cl)cc1 (configuration not stated) | inactive |  |  |  | Activity [1]: inactive; Activity [2]: inactive; Activity [3]: inactive |
| C/C(=N\NC(=N)N)c1nc(N)nc(N)c1-c1ccc(Cl)cc1 | inactive |  |  |  | Activity [1]: inactive; Activity [2]: inactive; Activity [3]: inactive |
| CCN(CC)CCCC(C)NC(C)c1nc(N)nc(N)c1-c1ccc(Cl)cc1 (configuration not stated) |  |  |  |  | Activity [7]: inactive |
| CCOC(C)(OCC)c1nc(N)nc(N)c1-c1ccc(Cl)cc1 | Active | 160 | 20 | 3.5 | Activity [8]: Non-toxic; MST [9]: 5.4 days |
| CC(O)c1nc(N)nc(N)c1-c1ccc(Cl)cc1 (racemic) | Active |  | 80 | 4.7 | MST [9]: 5.4 days |
| C/C(c1nc(N)nc(N)c1-c1ccc(Cl)cc1)=[N+](\C)[O-] |  | 640 | 160 | 3.1 | Activity [10]: inactive |
| CCc1nc(N)nc(N)c1-c1ccc(Cl)cc1 [PYRIMETHAMINE] |  | 40 |  |  | Activity [11]: Toxic |
| COC(C)(OC)c1nc(N)nc(N)c1-c1ccc(Cl)cc1 | Active | 320 | 40 | 4.5 | MST [9]: 5.4 days |
| C/C(=N\N(C)C)c1nc(N)nc(N)c1-c1ccc(Cl)cc1 |  | 320 | 40 | 3.8 | Activity [5]: Toxic |
